Key:
[1] = target: T1, Glutamate NMDA receptor (Rattus norvegicus) (UniProt P35439+Q00959+Q00960+Q00961+Q62645+Q8VHN2+Q9R1M7); assay: Inhibition of stimulus-evoked […] NMDA receptor response in medial perforant path of the rat hippocampus.; type: functional, tissue-based
How it was run: (§1)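 Rat hippocampal slices (500 µm, male Sprague-Dawley, 30-50 days) with perforant path stimulation (0.1 ms, 4-30 V, 0.1 Hz). Field potential recorded in the dentate granule cell synaptic field of the lateral or medial perforant path at 34 °C. Drug doubled every 4 min from subthreshold up to >70% inhibition or 8 mM. IC50 interpolated from fractional peak amplitude vs log concentration; mean of ≥4 experiments.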

[2] = target: T1, Glutamate NMDA receptor (Rattus norvegicus); assay: (§2) Inhibition of stimulus-evoked CA1 pyramidal cell NMDA receptor of the rat hippocampus.; type: functional, tissue-based
How it was run: (§3)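 Transverse hippocampal slices (500 µm) from 30-50 day male Sprague-Dawley rats. Schaffer collateral stimulation at 0.1 ms, 4-30 V, 0.1 Hz. Extracellular field potential peak amplitude recorded in CA1 stratum radiatum at 34 °C. Medium held 0.1 mM Mg2+ plus 10 μM CNQX to isolate NMDA responses. Drug doubled every 4 min from subthreshold until >70% decline or 8 mM. IC50 interpolated from the log concentration plot; mean of ≥4 experiments.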

Rattus norvegicus [3] = species: Rattus norvegicus; assay: (§4) Inhibition of stimulus-evoked kainate/AMPA receptor responses in CA1 pyramidal cells of the rat hippocampus before QUIS exposure.; type: functional
How it was run: (§5)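 Schaffer collateral-evoked CA1 field potential in 500 µm rat hippocampal slices, recording medium with 2.4 mM Mg2+, 34 °C. IC50 from 4-min doubling concentration steps, interpolated at 50% peak-amplitude loss; mean of ≥4 experiments. Measured first, then after 5 min 16 μM L-quisqualic acid and washout, then again after 5 min 2 mM L-α-aminoadipic acid and washout.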

Rattus norvegicus [4] = species: Rattus norvegicus; assay: Inhibition of stimulus-evoked kainate/AMPA receptor responses in CA1 pyramidal cells of the rat hippocampus after reversal with alpha AA.; type: functional; how it was run: as §5
Rattus norvegicus [5] = species: Rattus norvegicus; assay: Inhibition of stimulus-evoked response in lateral perforant path of the rat hippocampus.
Rattus norvegicus [6] = species: Rattus norvegicus; assay: (§6) Inhibition of stimulus-evoked kainate/AMPA receptor responses in CA1 pyramidal cells of the rat hippocampus after QUIS exposure.; type: functional; how it was run: as §5
Rattus norvegicus [7] = species: Rattus norvegicus; assay: as §6; type: functional, organism-based; how it was run: as §5
Glutamate NMDA receptor [8] = assay: Inhibition of stimulus-evoked […] NMDA receptor response in lateral perforant path of the rat hippocampus.; type: functional, tissue-based; how it was run: as §1
Rattus norvegicus [9] = species: Rattus norvegicus; assay: as §4; type: functional, organism-based; how it was run: as §5
Glutamate NMDA receptor [10] = assay: as §2; type: functional, tissue-based; how it was run: as §3

`N[C@@H](C/N=c1\c(O)c(O)c1=O)C(=O)O` was tested, and the C50 [1] was 0.0059 mM, the C50 [2] was 0.01 mM and the C50 (Rattus norvegicus [3]) was 0.0011 mM. For the same molecule, the C50 (Rattus norvegicus [4]) was 0.001 mM, the C50 (Rattus norvegicus [5]) was 0.0034 mM and the C50 (Rattus norvegicus [6]) was 0.00055 mM.
With `NCCC/N=c1\c(O)c(O)c1=O` the IC50 (Rattus norvegicus [7]) was over 10 mM, the IC50 (Glutamate NMDA receptor [8]) was over 10 mM and the IC50 (Rattus norvegicus [9]) was over 10 mM. It also gave an IC50 (Glutamate NMDA receptor [10]) of 5.3 mM.
`Cl.NCC/N=c1\c(O)c(O)c1=O` was tested, and the C50 [2] was 3.5 mM, the C50 (Rattus norvegicus [3]) was over 10 mM and the C50 (Rattus norvegicus [5]) was over 10 mM. It also gave a C50 (Rattus norvegicus [6]) of over 10 mM.
